Among the data in ChEMBL document CHEMBL1156068, “Synthesis, pharmacological and antiviral activity of 1,3-thiazepine derivatives” (Eur J Med Chem, 2009) are EC50, Activity and CC50 values, retold here.

Activity calls are given as the source filed them. The rule behind the calls is not given here. Some results are limits rather than exact numbers.

For data set [1], the system named is Human immunodeficiency virus 1. In words: Antiviral activity against wild type HIV1 3B infected in human MT4 cells assessed as protection against virus induced cytopathogenicity after 4 days by MTT assay. To be noted: Human immunodeficiency virus 1, 3B, MT4, 96 h. In kind it is functional, organism-based. The essentials:
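MT-4 cells (1×10^4/well) in RPMI with serial compound dilutions were infected with HIV-1 (100 CCID50; m.o.i. 0.01). After 4 days, viability was measured by MTT. EC50 is the concentration giving 50% protection from virus-induced cytopathogenicity. Compounds were prepared as 100 mM DMSO stocks diluted in medium.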
In general terms: Protection from cytopathic effect is a common read-out in antiviral testing.

In data set [2] the test system is Yellow fever virus. In words: Antiviral activity against Yellow fever virus infected in BHK-21 cells assessed as protection against virus induced cytopathogenicity after 3 to 4 days by MTT assay. In kind it is functional, organism-based. The gist of the method: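 BHK cells were seeded at 5 × 10^4 per well and grown overnight to monolayers, then infected at m.o.i. 0.01 in serum-free medium. One hour later, MEM Earle's with 1% FCS (final) and serial compound dilutions were added. After 3–4 days at 37 °C, viability was read by MTT. EC50 is the concentration giving 50% protection from virus-induced cytopathogenicity.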

The test system of data set [3] is Bovine viral diarrhea virus 1. In words: Antiviral activity against Bovine viral diarrhea virus infected in MDBK cells assessed as protection against virus induced cytopathogenicity after 3 to 4 days by MTT assay. It counts as functional, organism-based. Particulars: for EC50: Bovine viral diarrhea virus isolates and strains. The gist of the method:
(§1)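 Monolayers were grown overnight at 37 °C, 5% CO2: MDBK at 3×10^4 cells/well, BHK at 5×10^4 cells/well. Cells infected at m.o.i. 0.01. After 1 h, serial compound dilutions added in MEM with 1% FCS. Viability read by MTT after 3–4 days at 37 °C. EC50 is the concentration giving 50% protection from cytopathogenicity.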

In data set [4] the test system is Coxsackievirus B2. The data set can be described thus: Antiviral activity against Coxsackie virus B2 infected in african green monkey Vero76 cells after 3 days by plaque reduction assay. In kind it is functional, organism-based. To be noted: Vero 76. The essentials:
(§2)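 Vero 76 monolayers (2×10^5 cells/well, overnight) infected to give 50–100 PFU/well. Unadsorbed virus removed, then DMEM with 1% FCS, 0.75% methylcellulose and serial compound dilutions added. Incubated at 37 °C for 3 days (CVB-2, HSV-1) or 5 days (RSV). Fixed and stained with 50% ethanol/0.8% crystal violet in PBS; plaques counted.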
(Plaque reduction counts the foci of infection that form in a cell layer.)

Data set [5] has as its system Poliovirus 1. In words: Antiviral activity against Poliovirus type 1 Sabin infected in african green monkey Vero76 cells after 2 days by plaque reduction assay. It counts as functional, cell-based. To be noted: Vero 76.
Data set [6] relates to Respiratory syncytial virus. The data set can be described thus: Antiviral activity against Respiratory syncytial virus infected in african green monkey Vero76 cells after 5 days by plaque reduction assay. To be noted: Vero 76. It counts as functional, organism-based. The essentials:
as §2

Data set [7] deals with Vesicular stomatitis virus. In words: Antiviral activity against Vesicular stomatitis virus infected in african green monkey Vero76 cells after 2 days by plaque reduction assay. Particulars: Vero 76. In kind it is functional, organism-based.
The test system of data set [8] is Mammalian orthoreovirus 1. The data set can be described thus: Antiviral activity against Reo virus type-1 infected in BHK-21 cells assessed as protection against virus induced cytopathogenicity after 3 to 4 days by MTT assay. It counts as functional, organism-based. The essentials:
as §1

Data set [9] has as its system Human alphaherpesvirus 1. The data set can be described thus: Antiviral activity against HSV1 infected in african green monkey Vero76 cells after 3 days by plaque reduction assay. It counts as functional, organism-based. Particulars: Vero 76. The gist of the method: as §2
For data set [10], the system named is Vaccinia virus. In words: Antiviral activity against Vaccinia virus infected in african green monkey Vero76 cells after 3 days by plaque reduction assay. To be noted: Orthopoxvirus vaccinia; Vero 76. In kind it is functional, organism-based.
Data set [11] is described as follows: Cytotoxicity against human MT4 cells assessed as reduction of cell viability after 96 hrs by MTT assay. In kind it is cell-based. The gist of the method: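 Exponentially growing, mock-infected MT-4 cells were seeded at 1×10^5 cells mL-1 in RPMI-1640 with 10% FCS and penicillin/streptomycin, with serial compound dilutions. Incubated 96 h at 37 °C, 5% CO2, then viability read by MTT. CC50 is the concentration reducing viability by 50%.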

A word on the EC50: it is the midpoint of the concentration-response curve. One may read the CC50 as the concentration giving 50% cytotoxicity. Consider `CC(C)C12C=CC(C)(CC1)C1C(=O)N(N3CCCCS/C3=N\c3ccc(F)cc3)C(=O)C12` (stereo not drawn), for which the EC50 in data set [1] was greater than 86 µM. For the same compound, the outcome in data set [2], in [3], in data set [4], in [5], in data set [6] and in data set [7] was inactive. The result in data set [8], in data set [9] and in [10] was inactive. For the same compound, in data set [11], the CC50 at 96 h is 86 µM.
With `C=CCNC(=S)NN1C(=O)C2C(C1=O)C1(C(C)C)C=CC2(C)CC1` (stereo not drawn), the EC50 is greater than 100 µM in [1] and 52 µM in data set [3]. Further, the result in [4], in data set [5], in [6], in data set [7], in data set [8] and in [9] was inactive. In addition, the outcome in data set [10] was inactive. The CC50 at 96 h in data set [11] was greater than 100 µM.
As to `CC1=CC2C(C(C)C)CC1C1C(=O)N(NC(=S)Nc3ccc(F)cc3)C(=O)C21` (stereo not drawn), the EC50 in data set [1] was greater than 69 µM. Further, the result in data set [2], in data set [3], in [4], in [5], in data set [6] and in data set [7] was inactive. Besides, the result in data set [8], in data set [9] and in data set [10] was inactive. Moreover, the CC50 at 96 h in [11] came out at 69 µM.
For `CC1=CC2C(C(C)C)CC1C1C(=O)N(NC(=S)NCc3ccccc3)C(=O)C21` (stereo not drawn), the EC50 turned out to be 30 µM in data set [1], 41 µM in [2] and 52 µM in data set [3]. Moreover, the outcome in data set [4], in [5], in [6], in data set [7], in [8] and in data set [9] was inactive. Also, the outcome in data set [10] was inactive. The CC50 at 96 h in data set [11] is 54 µM.
As to `CC(C)C12C=CC(C)(CC1)C1C(=O)N(N3CCCCS/C3=N\c3ccc(I)cc3)C(=O)C12` (stereo not drawn), in data set [1], the EC50 is greater than 59 µM. Moreover, the outcome in data set [2], in [3], in data set [4], in data set [5], in [6] and in data set [7] was inactive. Besides, the outcome in data set [8], in [9] and in [10] was inactive. Moreover, in [11], the CC50 at 96 h stood at 59 µM.
Consider `CC1=CC2C(C(C)C)CC1C1C(=O)N(NC(=S)Nc3ccc(C)cc3)C(=O)C21` (stereo not drawn), for which the result in [2], in data set [3], in data set [4], in [5], in data set [6] and in data set [7] was inactive. The result in [8], in data set [9] and in data set [10] was inactive.
With `Cc1ccc(/N=C2\SCCCCN2N2C(=O)C3C(C2=O)C2(C(C)C)C=CC3(C)CC2)cc1` (stereo not drawn), the outcome in data set [2], in [3], in data set [4], in [5], in data set [6] and in data set [7] was inactive. The outcome in data set [8], in [9] and in data set [10] was inactive.
For the compound `C=CC/N=C1\SCCCCN1N1C(=O)C2C(C1=O)C1(C(C)C)C=CC2(C)CC1` (stereo not drawn), the EC50 in [1] is greater than 58 µM. The outcome in data set [2], in data set [3], in data set [4], in [5], in data set [6] and in [7] was inactive. Also, the outcome in [8], in [9] and in [10] was inactive. The CC50 at 96 h in data set [11] is 58 µM.
With `CC(C)C12C=CC(C)(CC1)C1C(=O)N(NC(=S)NCc3ccccc3)C(=O)C12` (stereo not drawn), the EC50 is greater than 58 µM in data set [1] and 41 µM in data set [2]. Moreover, the result in data set [4], in data set [5], in [6], in [7], in [8] and in data set [9] was inactive. Moreover, in [10], the outcome was inactive. Also, the CC50 at 96 h in [11] amounted to 58 µM.
Turning to `CC1=CC2C(C(C)C)CC1C1C(=O)N(NC(=S)Nc3ccc(Cl)cc3)C(=O)C21` (stereo not drawn), the EC50 in data set [1] is greater than 45 µM. The result in data set [2], in data set [3], in data set [4], in data set [5], in data set [6] and in [7] was inactive. The outcome in data set [8], in [9] and in [10] was inactive. Further, the CC50 at 96 h in data set [11] is 45 µM.
As to `CC1=CC2C(C(C)C)CC1C1C(=O)N(N3CCCCS/C3=N\Cc3ccccc3)C(=O)C21` (stereo not drawn), in [1], the EC50 is greater than 47 µM. Moreover, the result in data set [2], in [3], in data set [4], in data set [5], in data set [6] and in data set [7] was inactive. Further, the result in data set [8], in [9] and in [10] was inactive. In addition, the cytotoxic concentration (CC50) at 96 h in data set [11] was 47 µM.
For the compound `CC(C)C12C=CC(C)(CC1)C1C(=O)N(NC(=S)Nc3ccc(F)cc3)C(=O)C12` (stereo not drawn), the result in [2], in data set [3], in data set [4], in data set [5], in data set [6] and in data set [7] was inactive. The outcome in data set [8], in data set [9] and in [10] was inactive.
On to `O=C1Nc2ccc(Cl)cc2[C@@](C#CC2CC2)(C(F)(F)F)O1` [EFAVIRENZ], for which the CC50 at 96 h in data set [11] is 35 µM.
`CC(C)C12C=CC(C)(CC1)C1C(=O)N(NC(=S)Nc3ccc(Cl)cc3)C(=O)C12` (stereo not drawn): the outcome in [2], in [3], in [4], in [5], in data set [6] and in [7] was inactive. In addition, the result in data set [8], in data set [9] and in [10] was inactive.
Consider `Cc1ccc(NC(=S)NN2C(=O)C3C(C2=O)C2(C(C)C)C=CC3(C)CC2)cc1` (stereo not drawn), for which the result in [2], in data set [3], in data set [4], in data set [5], in data set [6] and in data set [7] was inactive. Also, the outcome in data set [8], in [9] and in [10] was inactive.
